Holding throughout (type): functional
In experiment [1] the test system is Staphylococcus aureus. Kind of experiment: Antimicrobial activity against methicillin-susceptible Staphylococcus aureus ATCC 25923 by broth microdilution method. The method, boiled down:
(§1)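 Broth microdilution run in triplicate following CLSI guidelines. Isolates were stored at –80°C in double-strength skim milk and subcultured twice on Trypticase soy agar with 5% sheep blood before testing.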
A general note: Broth dilution looks for growth in wells or tubes with falling amounts of substance.

Experiment [2] relates to Staphylococcus aureus. Kind of experiment: Antimicrobial activity against community acquired methicillin-resistant Staphylococcus aureus 144 by broth microdilution method. A digest of the protocol: as §1
Experiment [3] concerns Staphylococcus aureus. Description: Antimicrobial activity against community acquired methicillin-resistant Staphylococcus aureus 147 by broth microdilution method. The method, boiled down: as §1
Experiment [4] has as its system Staphylococcus aureus. Kind of experiment: Antimicrobial activity against hospital acquired methicillin-resistant Staphylococcus aureus 152 by broth microdilution method. The method, boiled down:
as §1

For experiment [5], the system named is Staphylococcus aureus. Description: Antimicrobial activity against methicillin-susceptible Staphylococcus aureus ATCC 29213 by broth microdilution method. The method, boiled down: as §1
In experiment [6] the test system is Staphylococcus aureus. Kind of experiment: Antimicrobial activity against hospital acquired methicillin-resistant Staphylococcus aureus 149 by broth microdilution method. The method, boiled down: as §1
The test system of experiment [7] is Staphylococcus aureus. Description: Antimicrobial activity against hospital acquired methicillin-resistant Staphylococcus aureus 56 by broth microdilution method. A digest of the protocol:
as §1

The test system of experiment [8] is Staphylococcus aureus. Kind of experiment: Antimicrobial activity against community acquired methicillin-resistant Staphylococcus aureus 146 by broth microdilution method. A digest of the protocol:
as §1

≈ marks a conversion by molar mass, not a printed value.

The MIC is the lowest concentration that inhibits growth of the organism. A high value points to weaker potency. `CC[C@H]1OC(=O)[C@H](C)[C@@H](O[C@H]2C[C@@](C)(OC)[C@@H](O)[C@H](C)O2)[C@H](C)[C@@H](O[C@@H]2O[C@H](C)C[C@H](N(C)C)[C@H]2O)[C@](C)(O)C[C@@H](C)C(=O)[C@H](C)[C@@H](O)[C@]1(C)O` [ERYTHROMYCIN]: the MIC in experiment [1] is 0.5 µg/mL (≈ 0.681 µM); in experiment [2] it was more than 32 µg/mL; in experiment [3] it was more than 32 µg/mL; in experiment [4], 1 µg/mL (≈ 1.36 µM); in experiment [5], 1 µg/mL (≈ 1.36 µM); in experiment [6] it was more than 32 µg/mL. For the same molecule, the MIC in experiment [7] was 32 µg/mL (≈ 43.6 µM); in experiment [8] it was more than 32 µg/mL.

Turning to `CC(=O)NC[C@H]1CN(c2ccc(N3CCOCC3)c(F)c2)C(=O)O1` [LINEZOLID], in experiment [7], the MIC came out at 8 µg/mL (≈ 23.7 µM).

With `C[C@H]1c2cccc(O)c2C(=O)C2=C(O)[C@]3(O)C(=O)C(C(N)=O)=C(O)[C@@H](N(C)C)[C@@H]3[C@@H](O)[C@@H]21.O` [DOXYCYCLINE], the MIC in experiment [1] stood at 0.25 µg/mL; in experiment [2], 0.5 µg/mL; in experiment [3], 2 µg/mL; in experiment [4] it was 0.5 µg/mL; in experiment [5], 0.5 µg/mL; in experiment [6], 0.5 µg/mL. The MIC in experiment [7] worked out at 8 µg/mL; in experiment [8] it was 2 µg/mL.

As for `C[C@H]1COc2c(N3CCN(C)CC3)c(F)cc3c(=O)c(C(=O)O)cn1c23.C[C@H]1COc2c(N3CCN(C)CC3)c(F)cc3c(=O)c(C(=O)O)cn1c23.O` [LEVOFLOXACIN], the MIC worked out at 0.25 µg/mL in experiment [1]; 0.5 µg/mL in experiment [2]; 8 µg/mL in experiment [3]; 0.25 µg/mL in experiment [4]; 0.25 µg/mL in experiment [5]; 8 µg/mL in experiment [6]. Also, the values for the MIC in experiment [7] and in experiment [8] were 0.25 µg/mL and 8 µg/mL, respectively.

Consider `CCC[C@@H]1C[C@@H](C(=O)N[C@@H]([C@H]2O[C@H](SC)[C@H](O)[C@@H](O)[C@H]2O)[C@H](C)Cl)N(C)C1` [CLINDAMYCIN], for which the MIC was 0.125 µg/mL (≈ 0.294 µM) in experiment [1]; more than 16 µg/mL in experiment [2]; 0.125 µg/mL (≈ 0.294 µM) in experiment [3]; 0.125 µg/mL (≈ 0.294 µM) in experiment [4]; 0.125 µg/mL (≈ 0.294 µM) in experiment [5]; 0.125 µg/mL (≈ 0.294 µM) in experiment [6]. Besides, the MIC in experiment [7] and in experiment [8] was 0.25 µg/mL (≈ 0.588 µM) in each case.

For the origin of these results see ChEMBL document CHEMBL1275429, “Pharmacodynamic characterization of ceftobiprole in experimental pneumonia caused by phenotypically diverse Staphylococcus aureus strains” (Antimicrob Agents Chemother, 2008).
